Source: ChEMBL document CHEMBL1123266, “Antibacterial activity of phosphono dipeptides related to alafosfalin” (J Med Chem, 1986)
In brackets after ≈: the same amount, converted by molar mass.

Key:
Bacillus subtilis [1] = experiment: Concentration (IC50) to inhibit the growth of Bacillus subtilis; type: functional, organism-based
Procedure, shortened: (§1)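 Broth dilution in a defined liquid peptide medium lacking antagonists of small peptide mimetics. Inocula were overnight cultures grown in this medium at 37 °C and diluted to about 4 × 10^6 cfu/mL. Compound was tested as a doubling dilution series, final 0.065–512 μg/mL, incubated overnight at 37 °C. Turbidity was read, and IC50 is the concentration reducing 24-h growth to 50% of control.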

Escherichia coli [2] = experiment: Minimum inhibitory concentration (MIC) to control the growth of Escherichia coli strain PCM 2057; type: functional
Procedure, shortened: (§2)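 Doubling dilutions of compound were made in a defined liquid peptide medium free of peptide-mimetic antagonists, final 0.065–512 μg/mL. The inoculum was an overnight 37 °C culture diluted to about 4 × 10^6 cfu/mL, incubated overnight at 37 °C. Non-turbid samples were subcultured (0.1 mL) onto solid peptide-medium agar and incubated overnight at 37 °C to assign MIC.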

Escherichia coli [3] = experiment: Concentration (IC50) to inhibit the growth of Escherichia coli.; type: functional, organism-based; procedure, shortened: as §1
Klebsiella aerogenes [4] = experiment: Concentration (IC50) to inhibit the growth of Klebsiella aerogenes.; type: functional, organism-based; procedure, shortened: as §1
Klebsiella aerogenes [5] = experiment: Minimum inhibitory concentration (MIC) to control the growth of Klebsiella aerogenes strain PCM 2063; type: functional; procedure, shortened: as §2
Staphylococcus aureus [6] = experiment: Concentration (IC50) to inhibit the growth of Staphylococcus aureus.; type: functional, organism-based; procedure, shortened: as §1
Staphylococcus aureus [7] = experiment: Minimum inhibitory concentration (MIC) to control the growth of Staphylococcus aureus strain PCM 2054.; type: functional; procedure, shortened: as §2
Serratia marcescens [8] = experiment: Concentration (IC50) to inhibit the growth of Serratia marcescens.; type: functional, organism-based; procedure, shortened: as §1
Serratia marcescens [9] = experiment: Minimum inhibitory concentration (MIC) to control the growth of Serratia marcescens strain PCM 549.; type: functional; procedure, shortened: as §2
Enterococcus faecalis [10] = experiment: Concentration (IC50) to inhibit the growth of Streptococcus faecalis.; type: functional, organism-based; procedure, shortened: as §1
Enterococcus faecalis [11] = experiment: Minimum inhibitory concentration (MIC) to control the growth of Streptococcus faecalis strain PCM 896; type: functional; procedure, shortened: as §2
Bacillus subtilis [12] = experiment: Minimum inhibitory concentration (MIC) to control the growth of Bacillus subtilis strain PCM 1949.; type: functional; procedure, shortened: as §2

Compound | IC50 (Bacillus subtilis [1]) [µg/mL] | MIC (Escherichia coli [2]) [µg/mL] | IC50 (Escherichia coli [3]) [µg/mL] | IC50 (Klebsiella aerogenes [4]) [µg/mL] | MIC (Klebsiella aerogenes [5]) [µg/mL] | IC50 (Staphylococcus aureus [6]) [µg/mL] | MIC (Staphylococcus aureus [7]) [µg/mL] | IC50 (Serratia marcescens [8]) [µg/mL] | MIC (Serratia marcescens [9]) [µg/mL] | IC50 (Enterococcus faecalis [10]) [µg/mL] | MIC (Enterococcus faecalis [11]) [µg/mL] | MIC (Bacillus subtilis [12]) [µg/mL]
CC(C)CC(N)C(=O)N1CCCC1P(=O)(O)O (configuration not stated) | > 512 | 128 (≈ 484 µM) | 70 (≈ 265 µM) | 154 (≈ 583 µM) | 256 (≈ 969 µM) | 35 (≈ 132 µM) | 64 (≈ 242 µM) | 83 (≈ 314 µM) | 512 (≈ 1940 µM) | 42 (≈ 159 µM) | > 512 | > 512
CC(N)C(=O)NC(C12CC3CC(CC(C3)C1)C2)P(=O)(O)O (configuration not stated) | > 512 | > 512 | > 512 | > 512 | > 512 | > 512 | > 512 | > 512 | > 512 | > 512 | > 512 | > 512
CC(C)CC(N)C(=O)NC(C1CCCC1)P(=O)(O)O (configuration not stated) | 435 (≈ 1490 µM) | > 512 | > 512 | > 512 | > 512 | 6 (≈ 20.5 µM) | > 512 | 64 (≈ 219 µM) | 128 (≈ 438 µM) | > 512 | > 512 | > 512
CC(=O)OCC(NC(=O)C(N)CC(C)C)P(=O)(O)O (configuration not stated) | 1.4 (≈ 4.73 µM) | > 512 | > 512 | > 512 | > 512 | > 512 | > 512 | > 512 | > 512 | 0.065 (≈ 0.219 µM) | > 512 | > 512
CC(C)CC(N)C(=O)NC1(P(=O)(O)O)CCCCC1 (configuration not stated) | 5.6 (≈ 19.2 µM) | > 512 | > 512 | > 512 | > 512 | 0.065 (≈ 0.222 µM) | > 512 | > 512 | > 512 | > 512 | > 512 | > 512
CC(N)C(=O)NC(CCC(=O)O)P(=O)(O)O (configuration not stated) | 14 (≈ 55.1 µM) | 64 (≈ 252 µM) | 5.6 (≈ 22 µM) | 4.8 (≈ 18.9 µM) | 128 (≈ 504 µM) | 1.8 (≈ 7.08 µM) | 256 (≈ 1010 µM) | 0.065 (≈ 0.256 µM) | > 512 | 32 (≈ 126 µM) | > 512 | 16 (≈ 62.9 µM)
CC(C)CC(N)C(=O)NC(CCC(=O)O)P(=O)(O)O (configuration not stated) | 14 (≈ 47.3 µM) | 128 (≈ 432 µM) | 18 (≈ 60.8 µM) | 22 (≈ 74.3 µM) | 128 (≈ 432 µM) | 128 (≈ 432 µM) | > 512 | 16 (≈ 54 µM) | > 512 | 32 (≈ 108 µM) | > 512 | 128 (≈ 432 µM)
CC(C)CC(N)C(=O)NC(C(C)C)P(=O)(O)O (configuration not stated) | 179 (≈ 672 µM) | > 512 | 282 (≈ 1060 µM) | 0.065 (≈ 0.244 µM) | > 512 | 32 (≈ 120 µM) | > 512 | > 512 | > 512 | 410 (≈ 1540 µM) | > 512 | 512 (≈ 1920 µM)
CC(N)C(=O)N1CCCC1P(=O)(O)O (configuration not stated) | > 512 | > 512 | > 512 | > 512 | > 512 | > 512 | > 512 | > 512 | > 512 | > 512 | > 512 | > 512
CC(C)CC(NC(=O)C(C)N)P(=O)(O)O (configuration not stated) | 153 (≈ 642 µM) | > 512 | > 512 | > 512 | > 512 | 48 (≈ 201 µM) | 256 (≈ 1070 µM) | > 512 | > 512 | 90 (≈ 378 µM) | > 512 | > 512
CC(C)CC(N)C(=O)NC(Cc1ccccc1)P(=O)(O)O (configuration not stated) | 0.065 (≈ 0.207 µM) | > 512 | > 512 | > 512 | > 512 | 0.6 (≈ 1.91 µM) | > 512 | > 512 | > 512 | > 512 | > 512 | > 512
